# Shown are actives, neighbours in structure and some others; about 4.5% of the full set was active somewhere.
# TAAR1 agonist: human TAAR1 agonists, primary screen, Fluo-8 calcium fluorescence, CHO RD-HGA16 cells; activation, % at 3 µM; AID 624467, 2012; vehicle wells 0%, saturating PEA agonist 100%; 360,000 compounds, 0.99% hits;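 active means activation above the mean activation of all test compounds in the run plus 3 SD, cut at about 38% in these data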
#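 Test system: RD-HGA16 (CHO) cells co-expressing Gα16 and hTAAR1 | Doses: Single dose, 3 µM | Schedule: 17-24 h seeding, 75 min 37 °C dye, 30 min RT | Evaluation: % activation from peak over basal fluorescence ratio, DMSO-to-PEA scaled | Technique: Kinetic Fluo-8 calcium fluorescence | Benchmarks: Low control DMSO, high control PEA (EC100)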
# OX1R antag-1: antagonists of human orexin 1 receptor (OX1R); OX1R-expressing cells, FRET antagonist read-out; inhibition, % at 6.6 µM; 330,000 compounds, 1.8% hits; AID 485270, 2010; in the data active means inhibition mostly above about 38%, no sharp cut-off; inactive means mostly below about 40%;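 further: 0% = agonist challenge alone and 100% = reference antagonist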
# Target sequence (O43613 whole entry, looked up): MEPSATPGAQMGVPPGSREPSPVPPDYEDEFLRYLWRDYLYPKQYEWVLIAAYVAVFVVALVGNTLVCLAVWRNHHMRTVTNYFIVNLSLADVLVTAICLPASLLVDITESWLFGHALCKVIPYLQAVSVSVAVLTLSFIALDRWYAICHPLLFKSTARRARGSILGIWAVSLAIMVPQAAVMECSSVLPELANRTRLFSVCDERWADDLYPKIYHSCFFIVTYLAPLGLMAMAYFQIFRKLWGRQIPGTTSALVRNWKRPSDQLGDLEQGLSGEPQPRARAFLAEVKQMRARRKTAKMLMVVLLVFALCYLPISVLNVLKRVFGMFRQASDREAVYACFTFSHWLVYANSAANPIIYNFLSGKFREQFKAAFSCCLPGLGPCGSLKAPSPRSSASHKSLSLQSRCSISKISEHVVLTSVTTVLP
# GPR7 antag: GPR7 receptor antagonists, primary screen, cell-based, fluorescence, single concentration. Neuropeptides B/W receptor type 1 (Homo sapiens), P48145. GPR7-expressing cells, fluorescence antagonist assay. inhibition, % at 4.4 µM. 290,000 compounds, 1.1% hits; in the data active means inhibition above about 16%, passing the limit was not always enough;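 further: cells stimulated with the agonist NPW; 0% = agonist with vehicle and 100% = vehicle without agonist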
# Target sequence (P48145 whole entry, looked up): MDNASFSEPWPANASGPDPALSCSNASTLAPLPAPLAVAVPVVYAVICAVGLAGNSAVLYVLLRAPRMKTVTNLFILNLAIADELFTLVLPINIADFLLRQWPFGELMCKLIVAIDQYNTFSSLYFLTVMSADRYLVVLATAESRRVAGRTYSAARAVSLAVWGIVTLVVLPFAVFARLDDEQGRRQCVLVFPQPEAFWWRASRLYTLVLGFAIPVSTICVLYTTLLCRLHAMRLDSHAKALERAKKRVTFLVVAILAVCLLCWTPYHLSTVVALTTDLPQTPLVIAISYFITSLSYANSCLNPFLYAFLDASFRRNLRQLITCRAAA
# TAAR1 antag: human TAAR1 antagonists, primary screen, Fluo-8 calcium fluorescence, CHO RD-HGA16 cells. 360,000 compounds, 1.5% hits. antagonist. Trace amine-associated receptor 1 (Homo sapiens), Q96RJ0. inhibition, % at 3 µM;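 active means inhibition above a per-plate cutoff, the mean inhibition of test compounds on that plate plus 3 SD, cut at about 49% in these data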;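 further: 0% = DMSO plus EC80 beta-PEA response and 100% = DMSO alone without agonist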
#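 Material: RD-HGA16 CHO cells with stable hTAAR1 and Gα16; Dosing: single nominal final test compound concentration of 3 µM; Schedule: seeding 17-24 h prior, 75-min 37 °C, 30-min RT dye loading; Detection: kinetic Fluo-8 calcium fluorescence measurement; Measure: % inhibition from peak post-agonist over basal fluorescence ratio; Benchmarks: vehicle and agonist controls.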
# OX1R antag-2: OX1R (HCRTR1) antagonists, primary screen, fluorescence, CHO/OX1R cells, Fluo-8 calcium, orexin A; Orexin/Hypocretin receptor type 1 (Homo sapiens), O43613; Fluo-8 calcium fluorescence; inhibition, % at 5 µM; 330,000 compounds, 0.43% hits; AID 434989, 2010;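 active means inhibition above its plate's threshold, mean inhibition of all tested compounds on the plate plus 3 SD, cut at about 37% in these data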;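 further: 0% = orexin A challenge wells and 100% = SB-334867-A antagonist wells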
# CHO parental Ca: ATP-evoked calcium signal inhibitors, parental CHO, primary screen, counter-screen for OX1R antagonist project, cell-based, fluorescence, Fluo-8 calcium dye; parental CHO-K1, ATP-induced calcium, Fluo-8 fluorescence; inhibition, % at 5.6 µM; 330,000 compounds, 0.63% hits; AID 463079, 2010;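 active means inhibition above that plate's mean sample inhibition plus 3 SD, cut at about 26% in these data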;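 further: 0% = ATP-challenged DMSO wells and 100% = DMSO wells without ATP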
#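 Assay system: untransfected parental CHO cell line. Also added: ATP agonist challenge. Dosing: one dose, 5.6 µM nominal. Measured by: Fluo-8 fluorescence. Read-out: % inhibition. Benchmarks: ATP wells versus no-ATP DMSO wells. Repeats: no replicates.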
# * hit, by the source's call; x = no result shown.
SMILES,TAAR1 agonist,OX1R antag-1,GPR7 antag,TAAR1 antag,OX1R antag-2,CHO parental Ca
CCCn1nc(C(=O)NNC(=O)c2cccc(C)c2)c2ccccc2c1=O,0.5,13.1,x,-1.3,-1.4,-14.1
Nc1nnnn1/N=C\c1ccc(Cl)c([N+](=O)[O-])c1,-0.2,65.0*,-5.2,-0.7,7.0,8.8
CC(C)(C)CC(C)(C)c1ccc(OCCOCC[N+](C)(C)Cc2ccccc2)cc1,39.8*,8.6,x,3.3,10.8,12.5
O=C(NCc1csc2ccccc12)Nc1cc(Cl)cc(Cl)c1,20.6,52.5*,-12.2,-6.4,5.4,5.5
CC(CNC(=O)c1ccc2c(c1)OCO2)c1ccc([N+](=O)[O-])cc1 (centres undefined),7.0,7.0,1.3,4.7,-4.0,-7.8
Cn1ccc2c(N3CCCCCCC3)cc3c(c21)C1CCC3O1 (centres undefined),10.7,x,x,-46.2,x,x
COC(=O)C(Cc1c[nH]c2ccccc12)NC(=O)c1cc(-c2ccc(OC)c(OC)c2)oc1C (centres undefined),4.8,29.7,-8.1,27.3,-7.0,-9.6
CCC(C)(C)NC(=O)C1CCN(c2nc(OC)nc(OC)n2)CC1,1.5,-3.0,17.6,-20.1,-25.6,3.2
COc1ccc(C(=O)c2cnc(/N=C/N(C)C)s2)cc1,11.6,46.1*,-2.4,1.5,-9.6,3.9
CCCN(CC(=O)Nc1ccccc1OC)C(=O)c1ccc(S(=O)(=O)Nc2ccccc2)cc1,8.4,70.3*,x,15.0,15.9,0.9
Cc1ccc(S(=O)(=O)N2CCN(C(=O)COC(=O)CCOc3cc(C)ccc3C)CC2)cc1,8.1,21.8,x,36.3,1.1,57.9*
COCC(=O)Nc1sc2c(c1C(=O)OC)CCCC2,0.7,17.9,-3.5,-9.1,-19.5,-21.4
COc1ccc(CNC(=O)N2[C@H]3CC[C@@H]2C=C(c2ccc(F)cc2OCc2ccccc2)C3)cc1OC,8.0,x,x,49.0*,x,x
CCCOCCOC(=O)c1[nH]c2c(c1C)C(=O)CC(c1cc(OC)ccc1OC)C2 (centres undefined),0.7,4.9,20.2*,46.8,-25.7,-19.7
CC(C)(C)n1nnnc1C(c1ccccn1)N(Cc1ccccc1)Cc1ccc(Cl)cc1 (centres undefined),6.5,10.3,-0.7,-9.7,-20.1,-2.0
O=C(Nc1ccc2c(c1)OCCO2)C(C1CC1)N1CCN(c2ccc(C(F)(F)F)cn2)CC1 (centres undefined),0.2,x,x,-11.9,x,x
CS(=O)(=O)c1ccc(Nc2nc(C(N)Cc3ccc(Cl)cc3)cs2)cc1 (centres undefined),17.9,x,x,9.5,x,x
CCCCCOC(=O)C1=C(C)Nc2ncnn2C1c1cccs1 (centres undefined),15.0,26.9,3.6,56.6*,-17.1,-5.8
CC1CCN(CCCNC(=O)c2coc3nc4ccccc4nc23)CC1,10.6,45.5,1.5,5.1,-14.2,-13.3
Cc1cc(NC(=O)Nc2ccccc2F)ccc1Br,13.8,41.4,1.7,66.3*,12.6,25.9
Cc1cc2c(cc1S(=O)(=O)N1CCN(c3cccc(C)c3C)CC1)OCCN2C,-0.1,6.3,3.7,2.5,-37.1,57.3*
COc1ccc(Oc2cn[nH]c2-c2ccc(O)cc2O)cc1,2.6,0.7,9.0,-1.5,0.2,8.8
C=C(C)COc1ccc(-c2[nH]ncc2Oc2cccc(OC)c2)c(O)c1,0.2,13.4,-18.0,8.4,31.2,74.5*
NC(Cc1ccc(Cl)cc1)c1csc(Nc2ccc(C(F)(F)F)cn2)n1 (centres undefined),45.1*,x,x,33.0,x,x
Cc1noc(C)c1COC(=O)c1cccc(S(=O)(=O)N2CCCCCC2)c1,7.8,22.2,-1.3,14.7,13.4,49.3*
SMILES,TAAR1 agonist,OX1R antag-1,GPR7 antag,TAAR1 antag,OX1R antag-2,CHO parental Ca
Cc1cc(C)c2sc(N)nc2c1,1.3,1.7,-14.5,-13.2,-4.9,-2.6
Cc1ccc(NC(=O)CC2OC(=O)c3ccccc32)cc1S(=O)(=O)N1CCCCCC1 (centres undefined),10.2,1.0,x,26.1,-16.4,-19.6
Cc1cc(C(=O)CSc2nnc(-c3ccco3)o2)c(C)n1CC1COc2ccccc2O1 (centres undefined),-0.5,x,19.6*,2.9,x,x
COCCN(C(=O)CC1C(=O)NCCN1Cc1ccc(-c2ccccc2)cc1)C(C)C (centres undefined),-0.1,1.8,-19.2,-25.7,-34.4,-24.1
Cc1ccc(NS(=O)(=O)c2ccc(C(=O)N3CCC3)cc2)cc1,11.8,14.7,x,-17.7,-26.6,-7.7
C=C(C)COc1ccc(-c2[nH]ncc2-c2ccc(OC)c(OC)c2)c(O)c1,2.5,23.9,3.3,49.5*,15.8,0.9
O=C(N/N=C/c1ccc(-c2ccccc2[N+](=O)[O-])o1)c1cccnc1,6.1,34.1,-4.9,15.9,-18.0,-8.2
COc1cc2c(cc1OC)CN(c1ccc3ccccc3n1)CC2,-1.4,73.5*,29.2,1.6,-10.3,-15.2
CCc1cccc(OCC(=O)Nc2ccc(C)c(S(=O)(=O)N3CCCCCC3)c2)c1,3.6,34.2,x,50.1*,22.4,34.9*
COc1cc2[nH]c(Cl)c([N+](=O)[O-])c2cc1OC,10.5,72.7*,-10.3,-10.3,-0.1,4.2
CN(CCCNC(=O)CSc1cc(=O)n(C)c2cc(Cl)ccc12)Cc1ccccc1,0.3,17.7,20.8*,-3.4,-20.3,-14.1
O=C(c1ccc(Cl)c([N+](=O)[O-])c1)N1CCN(c2ccccn2)CC1,0.6,38.8,-8.8,5.8,-25.4,-21.6
O=C(Cn1cnc2ccccc21)Nc1ccc(SC(F)F)cc1,11.0,30.3,12.5,13.1,17.6,46.5*
CCOc1ccccc1C1C2C(=O)N(c3ccccc3)C(=O)C2ON1c1ccccc1 (centres undefined),16.4,17.2,3.3,50.3*,5.2,-10.0
O=C(CNC(=O)c1ccc(Cl)cc1Cl)OCCOc1ccccc1,-1.2,15.5,x,-36.9,-20.2,-11.8
CC(Sc1nc(N)cc(N)n1)C(=O)Nc1ccc(N2CCOCC2)cc1 (centres undefined),0.6,11.1,x,-2.0,-9.7,-5.2
Nc1nc2c(nnn2C2CC(O)C(CO)O2)c(=O)[nH]1 (centres undefined),0.2,x,x,10.9,x,x
Cc1ccc(N(CC(=O)NC(C)c2ccccc2)S(=O)(=O)c2c(C)n[nH]c2C)cc1 (centres undefined),3.0,31.2,-8.3,-15.7,-20.4,-25.7
COc1ccccc1NC(=O)c1ccccc1S(=O)(=O)c1ccc([N+](=O)[O-])cc1,1.9,20.1,-17.8,-7.3,-14.0,-20.3
Nc1ccc(-c2nc3ccc(N)cc3o2)cc1,0.7,15.8,-12.1,5.5,-13.4,4.5

# Screening results deposited in PubChem by The Scripps Research Institute Molecular Screening Center.
